Experimental data from different studies.
Lines come from different studies, so protocols differ.

SMILES	test system	setting	endpoint	value
C[C@@H](Oc1ccc(S(C)(=O)=O)cc1C(=O)N1C[C@@H]2C[C@]2(c2cc(C(F)(F)F)on2)C1)C(F)(F)F	human, plasma	oral, 10 mg, single dose, fed	CL/F	73.1 mL/min
CN1CCC(COc2cnc(-c3cccc(Cn4nc(-c5cccc(C#N)c5)ccc4=O)c3)nc2)CC1	human, plasma	intravenous, single dose	clearance	~3 mL/min/kg
COc1ccc(F)cc1C(=O)NCc1ccc(-c2nn([C@@H](C)C(F)(F)F)c(N)c2C(N)=O)cc1	male human, urine	oral, 200 mg	renal clearance	4.83 mL/min
CC(C)C[C@H](NC(=O)[C@H](CC(C)C)NC(=O)[C@H](Cc1c[nH]c2ccccc12)NC(=O)[C@H](CCC(=O)O)NC(=O)[C@@H](NC(=O)[C@H](Cc1ccccc1)NC(=O)[C@H](CCC(=O)O)NC(=O)[C@H](CCCCNC(=O)COCCOCCNC(=O)COCCOCCNC(=O)CC[C@H](NC(=O)CCCCCCCCCCCCCCCCCCC(=O)O)C(=O)O)NC(=O)[C@H](C)NC(=O)[C@H](CCCCN)NC(=O)[C@H](CCCCN)NC(=O)[C@H](CCC(=O)O)NC(=O)[C@H](CC(=O)O)NC(=O)[C@H](CC(C)C)NC(=O)[C@H](Cc1ccc(O)cc1)NC(=O)[C@H](CCCCN)NC(=O)[C@H](CO)NC(=O)[C@H](Cc1ccc(O)cc1)NC(=O)[C@H](CC(=O)O)NC(=O)[C@H](CO)NC(=O)[C@@H](NC(=O)[C@H](Cc1ccccc1)NC(=O)[C@@H](NC(=O)CNC(=O)[C@H](CCC(N)=O)NC(=O)C(C)(C)NC(=O)[C@@H](N)Cc1c[nH]cn1)[C@@H](C)O)[C@@H](C)O)C(C)C)C(=O)N[C@@H](CCC(=O)O)C(=O)NCC(=O)NCC(=O)N1CCC[C@H]1C(=O)N[C@@H](CO)C(=O)N[C@@H](CO)C(=O)NCC(N)=O	human, plasma	subcutaneous, 16 mg, multiple doses, once daily, steady state, patients	CL/F	0.333 mL/min
OC[C@H]1O[C@@H](c2cc(Cc3ccc(C4CC4)cc3)c(Cl)c3c2CCO3)[C@H](O)[C@@H](O)[C@@H]1O	human, plasma	oral, 0.3 mg, single dose, fed, healthy volunteers	CL/F	173 mL/min
COc1ccc2c(c1)CN(C(=O)CCN1CCC(Cc3ccccc3)CC1)CC[S@@+]2[O-]	male human, plasma	intravenous, 0.4 mg/kg, healthy volunteers	clearance	162 mL/min
C=CC(=O)NC1CCN(c2ncc3ncnc(Nc4ccc(Oc5ccc6c(c5)ncn6C)c(C)c4)c3n2)CC1	male human, plasma	intravenous, 100 µg, single dose, healthy volunteers	clearance	106 mL/min
CN(C)C(=O)c1cc2cnc(Nc3ccc(N4CCNCC4)cn3)nc2n1C1CCCC1	human, plasma	oral, multiple doses, steady state, patients	CL/F	343 mL/min
N#Cc1cccc(-c2ccc3ncc(-c4cc(F)cc(F)c4)c(N4CCC(N)CC4)c3c2)c1O	human, plasma	intravenous, 50 µg	clearance	85 mL/min
CC(C)n1c(C2CCNCC2)nc2c([N+](=O)[O-])c(Br)c(Br)cc21	human, urine	oral, 75 mg, single dose	renal clearance	13.7 mL/min
